Test [1] addresses D(2) dopamine receptor (Homo sapiens, UniProt P14416). The format is functional, cell-based, HEK293T.
The target in test [2] is Mu-type opioid receptor (Homo sapiens, UniProt P35372). Kind of test: Displacement of [3H]diprenorphine from human mu-opioid receptor […] in HEK293T cell membrane incubated for 2 hrs by scintillation counting analysis. The format is cell membranes. The method, boiled down:
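Transiently transfected HEK293T membranes in 50 mM Tris, pH 7.4. α2A: 10 μg/well, 0.5 nM [3H]RX821002, nonspecific with 10 μM RX821002. μOR: 6 μg/well, 0.3 nM [3H]diprenorphine, nonspecific with 10 μM naloxone. Ki from IC50 by Cheng–Prusoff.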

Test [3] concerns the target Histamine H2 receptor (Cavia porcellus, UniProt P47747). Kind of test: Agonist activity at histamine H2 receptor in spontaneous beating guinea pig right atrium assessed as increase in heart beat. The class given is functional, tissue-based, Right cardiac atrium.
Test [4] concerns the target T1, Muscarinic acetylcholine receptor M2 (Homo sapiens, UniProt P08172).
T1 sequence (P08172 whole entry): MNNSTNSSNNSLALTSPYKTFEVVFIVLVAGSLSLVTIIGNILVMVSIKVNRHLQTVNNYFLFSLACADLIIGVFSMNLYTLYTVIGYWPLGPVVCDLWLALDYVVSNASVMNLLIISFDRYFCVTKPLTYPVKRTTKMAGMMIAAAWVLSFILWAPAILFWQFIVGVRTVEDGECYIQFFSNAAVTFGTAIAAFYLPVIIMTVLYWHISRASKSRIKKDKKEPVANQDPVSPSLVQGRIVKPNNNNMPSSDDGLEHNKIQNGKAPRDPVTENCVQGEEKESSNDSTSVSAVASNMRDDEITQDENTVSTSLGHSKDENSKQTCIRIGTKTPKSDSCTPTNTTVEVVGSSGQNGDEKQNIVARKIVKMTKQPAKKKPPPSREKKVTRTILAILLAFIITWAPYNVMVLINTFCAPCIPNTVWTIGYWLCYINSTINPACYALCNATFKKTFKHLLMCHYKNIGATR
Nature of the test: Displacement of [3H]N-methylscopolamine from human muscarinic acetylcholine M2 receptor stably expressed in CHO cells by radioligand competition binding based analysis. The format is cell-based. The procedure, abridged: (§1)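 Whole CHO cells stably expressing hM1–hM5, competed against [3H]N-methylscopolamine. Kd/applied concentrations in nM: M1 0.17/0.2, M2 0.10/0.2, M3 0.12/0.2, M4 0.052/0.1, M5 0.20/0.3.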
A general note: Loss of bound radioactivity is the signal in a displacement assay; it reports binding, not function.

For test [5], the target named is D(1A) dopamine receptor (Homo sapiens, UniProt P21728). Kind of test: Displacement of [3H]SCH23390 from human D1 receptor stably expressed in HEK293T cells co-expressing luciferase and CEK incubated for 60 mins by scintillation counting analysis. The format is cell-based.
Test [6] concerns the target Beta-1 adrenergic receptor (Homo sapiens, UniProt P08588). Kind of test: Displacement of [3H]CGP12177 from human beta-1 adrenergic receptor […] in HEK293T cell membrane incubated for 2 hrs by scintillation counting analysis. The format is cell membranes. The method, boiled down: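 Membranes of transiently transfected HEK293T cells in 25 mM HEPES, 5 mM MgCl2, 1 mM EDTA, 0.01% BSA, pH 7.4. β1 at 2 μg/well, β2 at 4 μg/well, with 0.2 nM [3H]CGP12177. Nonspecific binding with 10 μM CGP12177. IC50 converted to Ki by Cheng–Prusoff.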

Test [7] deals with T2, Alpha-1A adrenergic receptor (Homo sapiens, UniProt P35348).
T2 sequence (P35348 whole entry): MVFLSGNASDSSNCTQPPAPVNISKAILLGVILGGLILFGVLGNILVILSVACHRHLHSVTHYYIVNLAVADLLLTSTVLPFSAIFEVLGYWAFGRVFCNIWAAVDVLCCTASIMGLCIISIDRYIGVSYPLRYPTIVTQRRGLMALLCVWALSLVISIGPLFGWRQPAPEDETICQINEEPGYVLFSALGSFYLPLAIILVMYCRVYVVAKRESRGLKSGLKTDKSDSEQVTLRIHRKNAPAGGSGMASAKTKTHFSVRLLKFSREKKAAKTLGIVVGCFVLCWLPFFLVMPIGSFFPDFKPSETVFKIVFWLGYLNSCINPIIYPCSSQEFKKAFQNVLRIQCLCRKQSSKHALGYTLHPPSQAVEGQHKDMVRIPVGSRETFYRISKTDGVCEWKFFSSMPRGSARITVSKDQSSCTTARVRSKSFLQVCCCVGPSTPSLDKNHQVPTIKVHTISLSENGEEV
Nature of the test: Displacement of [3H]prazosin from human alpha-1A adrenergic receptor stably expressed in HEK293T cell membrane incubated for 2 hrs by scintillation counting analysis. The class given is cell membranes.

For test [8], the target named is T3, Muscarinic acetylcholine receptor M5 (Homo sapiens, UniProt P08912).
T3 sequence (P08912 whole entry): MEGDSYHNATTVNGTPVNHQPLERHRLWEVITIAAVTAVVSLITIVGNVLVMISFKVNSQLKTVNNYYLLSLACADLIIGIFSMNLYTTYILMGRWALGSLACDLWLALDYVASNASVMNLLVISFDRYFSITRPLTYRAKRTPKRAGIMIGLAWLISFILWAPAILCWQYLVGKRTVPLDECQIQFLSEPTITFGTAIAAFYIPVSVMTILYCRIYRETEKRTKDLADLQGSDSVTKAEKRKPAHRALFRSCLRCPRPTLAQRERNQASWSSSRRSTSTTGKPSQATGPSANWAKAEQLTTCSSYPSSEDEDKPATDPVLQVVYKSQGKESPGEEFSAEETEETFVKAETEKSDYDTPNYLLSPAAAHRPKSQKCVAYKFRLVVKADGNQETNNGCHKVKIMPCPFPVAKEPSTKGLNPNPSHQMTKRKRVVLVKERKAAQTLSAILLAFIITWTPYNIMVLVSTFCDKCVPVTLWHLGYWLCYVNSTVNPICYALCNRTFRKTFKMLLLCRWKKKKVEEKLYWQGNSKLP
Nature of the test: Displacement of [3H]N-methylscopolamine from human muscarinic acetylcholine M5 receptor stably expressed in CHO cells by radioligand competition binding based analysis. The class given is cell-based. The procedure, abridged:
as §1

In test [9] the target is Histamine H4 receptor (Homo sapiens, UniProt Q9H3N8).
Test [10] addresses Histamine H3 receptor (Homo sapiens, UniProt Q9Y5N1). Nature of the test: Displacement of [3H]UR-PI294 from human histamine H3 receptor stably expressed in baculovirus infected Sf9 cell membrane co-expressing G-alphai2 and G-beta1gamma2 incubated for 60 mins by scintillation counting analysis. The class given is cell membranes. The method, boiled down: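 hH3R + Gαi2 + Gβ1γ2 expressed in Sf9 membranes. […] Mean ± SEM from N independent experiments in triplicate.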

Some results are limits rather than exact numbers.

Sequence of D(1A) dopamine receptor (P21728 whole entry): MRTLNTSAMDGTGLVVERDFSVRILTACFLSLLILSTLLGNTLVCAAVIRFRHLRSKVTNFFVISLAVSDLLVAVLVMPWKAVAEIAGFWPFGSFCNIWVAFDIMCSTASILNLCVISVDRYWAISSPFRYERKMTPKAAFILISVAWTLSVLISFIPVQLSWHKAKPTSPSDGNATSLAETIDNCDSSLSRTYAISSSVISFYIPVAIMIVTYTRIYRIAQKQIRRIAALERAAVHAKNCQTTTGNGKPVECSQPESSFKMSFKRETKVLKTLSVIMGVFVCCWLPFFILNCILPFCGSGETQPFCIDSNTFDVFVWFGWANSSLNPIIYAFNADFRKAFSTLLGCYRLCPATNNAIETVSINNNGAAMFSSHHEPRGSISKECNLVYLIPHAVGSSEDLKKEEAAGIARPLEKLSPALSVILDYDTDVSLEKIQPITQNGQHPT
Sequence of Histamine H4 receptor (Q9H3N8 whole entry): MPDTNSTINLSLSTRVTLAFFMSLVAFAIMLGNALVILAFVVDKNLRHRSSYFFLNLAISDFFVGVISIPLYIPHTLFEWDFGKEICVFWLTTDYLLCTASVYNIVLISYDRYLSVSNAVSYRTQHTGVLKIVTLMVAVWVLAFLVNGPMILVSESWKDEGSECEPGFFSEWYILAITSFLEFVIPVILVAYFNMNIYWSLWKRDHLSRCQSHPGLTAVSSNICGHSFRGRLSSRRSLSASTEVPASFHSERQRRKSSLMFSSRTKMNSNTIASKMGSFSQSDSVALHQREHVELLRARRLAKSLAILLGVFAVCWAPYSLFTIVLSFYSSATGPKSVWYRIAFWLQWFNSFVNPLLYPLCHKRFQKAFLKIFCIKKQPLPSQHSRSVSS
Sequence of Histamine H2 receptor (P47747 whole entry): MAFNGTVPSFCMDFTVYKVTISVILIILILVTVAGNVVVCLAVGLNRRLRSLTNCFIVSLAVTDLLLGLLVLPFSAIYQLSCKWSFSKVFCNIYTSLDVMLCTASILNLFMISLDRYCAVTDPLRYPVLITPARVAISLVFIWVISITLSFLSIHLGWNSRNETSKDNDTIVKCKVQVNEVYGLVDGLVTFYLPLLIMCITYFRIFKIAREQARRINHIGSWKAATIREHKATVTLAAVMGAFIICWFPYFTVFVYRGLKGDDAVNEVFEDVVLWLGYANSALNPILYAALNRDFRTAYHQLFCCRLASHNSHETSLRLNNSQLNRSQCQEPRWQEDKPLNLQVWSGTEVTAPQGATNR
Sequence of Histamine H3 receptor (Q9Y5N1 whole entry): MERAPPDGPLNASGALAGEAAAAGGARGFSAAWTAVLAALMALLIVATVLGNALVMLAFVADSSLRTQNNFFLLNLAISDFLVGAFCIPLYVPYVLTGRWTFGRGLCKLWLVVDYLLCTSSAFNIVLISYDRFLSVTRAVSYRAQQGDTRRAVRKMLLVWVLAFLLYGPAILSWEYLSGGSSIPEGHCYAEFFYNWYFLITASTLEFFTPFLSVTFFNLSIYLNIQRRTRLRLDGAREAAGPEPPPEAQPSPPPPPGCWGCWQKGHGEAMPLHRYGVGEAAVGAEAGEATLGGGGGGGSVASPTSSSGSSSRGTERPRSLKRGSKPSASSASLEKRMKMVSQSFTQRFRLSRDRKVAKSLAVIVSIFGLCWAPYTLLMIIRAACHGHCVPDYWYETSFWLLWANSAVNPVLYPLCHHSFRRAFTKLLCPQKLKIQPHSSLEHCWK
Sequence of D(2) dopamine receptor (P14416 whole entry): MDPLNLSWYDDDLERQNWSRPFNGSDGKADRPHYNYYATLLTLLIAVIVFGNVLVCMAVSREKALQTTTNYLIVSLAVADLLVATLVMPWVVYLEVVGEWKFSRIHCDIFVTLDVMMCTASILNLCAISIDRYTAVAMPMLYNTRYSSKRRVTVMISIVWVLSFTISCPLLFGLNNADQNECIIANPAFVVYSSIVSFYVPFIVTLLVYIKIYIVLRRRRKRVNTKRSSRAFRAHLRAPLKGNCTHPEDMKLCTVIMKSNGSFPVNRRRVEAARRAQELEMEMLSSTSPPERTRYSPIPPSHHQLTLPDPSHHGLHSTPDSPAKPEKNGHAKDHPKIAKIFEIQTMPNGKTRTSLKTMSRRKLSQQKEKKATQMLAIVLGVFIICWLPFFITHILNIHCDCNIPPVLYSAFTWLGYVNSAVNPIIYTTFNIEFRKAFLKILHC
Sequence of Mu-type opioid receptor (P35372 whole entry): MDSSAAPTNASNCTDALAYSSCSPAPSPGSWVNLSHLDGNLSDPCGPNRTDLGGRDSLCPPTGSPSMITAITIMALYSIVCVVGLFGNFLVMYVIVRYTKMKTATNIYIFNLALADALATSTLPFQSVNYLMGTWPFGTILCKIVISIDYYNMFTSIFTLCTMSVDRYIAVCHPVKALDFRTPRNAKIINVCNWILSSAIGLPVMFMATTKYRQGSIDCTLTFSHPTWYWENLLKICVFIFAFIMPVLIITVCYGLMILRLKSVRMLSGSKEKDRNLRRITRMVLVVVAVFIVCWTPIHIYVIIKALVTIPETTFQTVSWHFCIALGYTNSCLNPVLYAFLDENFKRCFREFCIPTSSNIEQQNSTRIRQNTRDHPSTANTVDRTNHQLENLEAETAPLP
Sequence of Beta-1 adrenergic receptor (P08588 whole entry): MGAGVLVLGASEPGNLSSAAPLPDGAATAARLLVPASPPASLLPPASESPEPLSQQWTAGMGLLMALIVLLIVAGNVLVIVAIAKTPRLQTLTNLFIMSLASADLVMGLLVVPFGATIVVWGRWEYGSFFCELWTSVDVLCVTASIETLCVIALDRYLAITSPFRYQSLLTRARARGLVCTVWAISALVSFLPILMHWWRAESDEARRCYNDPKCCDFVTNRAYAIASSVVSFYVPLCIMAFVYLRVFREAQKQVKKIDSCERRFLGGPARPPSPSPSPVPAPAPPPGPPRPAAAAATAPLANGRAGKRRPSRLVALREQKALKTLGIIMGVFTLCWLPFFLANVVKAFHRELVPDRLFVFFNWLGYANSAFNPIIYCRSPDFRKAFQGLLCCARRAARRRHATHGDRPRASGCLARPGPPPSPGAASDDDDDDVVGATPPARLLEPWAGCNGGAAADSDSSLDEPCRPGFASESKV

For the molecule `CCCCCNC(=O)/N=C(\N)NCCCc1nnc(N)s1.O=C(O)C(F)(F)F.O=C(O)C(F)(F)F`, the figures for the EC50 in [1] and in [3] were greater than 10 µM and 5.62 nM, respectively. The Kd (in general, the free concentration of one partner at which half of the binding sites on the other are occupied at equilibrium, for simple one-to-one binding) in [2] came to 0.09 nM; in test [4], 0.1 nM; in [5], 0.23 nM; in [6] it was 0.075 nM; in test [7], 0.25 nM; in [8] it was 0.2 nM. The same molecule had a Kd in [9] of 16 nM. Besides, the pKi (in general, the negative decadic logarithm of the Ki, by convention in mol/L) in test [2] is 5.47; in test [6] it was less than 4; in test [7], 5.45; in test [8], greater than 5. Moreover, the Ki (commonly a measure of affinity in units of concentration, obtained from inhibition or displacement) in test [5] was 2450 nM; in test [9], greater than 10 µM; in test [10], greater than 10 µM.

For the molecule `CCCCCNC(=O)/N=C(\N)NCCCc1sc(N)nc1C`, the Kd in test [2] is 0.09 nM; in test [4] it was 0.1 nM; in [5] it was 0.23 nM; in test [6], 0.075 nM; in test [7], 0.25 nM; in test [8], 0.2 nM. In addition, the pKi in test [2] is 5.99; in test [6] it was 4.66; in test [7], 5.69; in test [8] it was greater than 5. Also, the Ki in test [4] was greater than 10 µM; in test [5], 257 nM.

Consider `N/C(=N\C(=O)NCc1ccccc1)NCCCc1nnc(N)s1`, for which the EC50 (usually the concentration needed to bring the measured effect to its halfway point) in test [1] is greater than 10 µM; in test [3], 1.32 nM. Further, the Kd in test [2] worked out at 0.09 nM; in [4], 0.1 nM; in test [5], 0.23 nM; in test [6], 0.075 nM; in [7], 0.25 nM; in test [8] it was 0.2 nM. Also, in test [9], the Kd came out at 16 nM. For the same molecule, the pKi in [2] is 5.4; in test [6] it was less than 4; in test [7], 6.07; in test [8] it was greater than 5. Moreover, the Ki is 1380 nM in test [5], greater than 10 µM in test [9] and greater than 10 µM in test [10].

As for `C[C@@H](NC(=O)/N=C(\N)NCCCc1ncn[nH]1)c1ccccc1`, the EC50 in test [1] is greater than 10 µM; in [3], 38 nM. Moreover, the Kd worked out at 0.09 nM in [2]; 0.1 nM in test [4]; 0.23 nM in test [5]; 0.075 nM in [6]; 0.25 nM in test [7]; 0.2 nM in test [8]. Further, the Kd in test [9] amounted to 16 nM. Moreover, the pKi in test [2] was 4.76; in [6], 4.31; in test [7], 5.72; in [8] it was less than 5. In addition, the Ki in [4] is greater than 10 µM; in [5], 2190 nM; in test [9] it was greater than 10 µM; in [10], greater than 10 µM.
